KCC2 mod – KCC2 (human) Cl- transport modulation. 190,000 compounds, 2.2% hits. KCC2 cells, thallium flux FluoZin-2 fluorescence. B-score of Tl+ flux slope (higher = more flux/activation; lower = inhibition) at 10 µM. AID 1456;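 active means thallium flux slope and its plate-corrected score both differing from the plate sample mean at a set confidence after two filtering rounds, in either direction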;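 further: slope of fluorescence scaled to starting intensity during 10 to 20 s after thallium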
hERG rescue – shields human hERG channel from block by proarrhythmic agents. 310,000 compounds, 0.51% hits. Q12809. AID 1511. CHO-hERG, FluxOR thallium flux, dofetilide IC70 present. activation (rescue from dofetilide block), less the hit threshold, % at 10 µM;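 active means activation above the mean of controls blocked by dofetilide plus 5 SD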;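 further: thallium influx through hERG after potassium depolarization seen as dye fluorescence rise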
KCNQ1 act – potentiates or activates the human KCNQ1 potassium channel; P51787; CHO-K1 KCNQ1, thallium flux FluxOR fluorescence; hits give high values; B-score at 10 µM; 310,000 compounds, 0.35% hits; AID 2648;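 active means fluorescence ratio B-score, a plate-corrected score, at least three library SD, with initial intensity B-score within 5 SD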
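Assay system: CHO-K1 cells stably expressing KCNQ1; Medium: assay buffer with matched DMSO; Also added: K+/Tl+ depolarizing stimulus; Dosing: single dose; Timing: dye 90 min, compound 20 min, room temperature; Measured by: kinetic FluxOR thallium fluorescence, 10-s 1-Hz baseline, 110-s post-stimulus read; Read-out: peak-minus-minimum fluorescence over initial fluorescence, negative-control normalized, B-scored.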
KCNK3 inh – human KCNK3 channel inhibition, primary screen; CHO-KCNK3 thallium flux, FluxOR fluorescence; hits give low values; B-score at 10 µM; 340,000 compounds, 0.84% hits;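 active means B-score under library mean minus 4 SD, starting fluorescence ratio at most library mean plus 5 SD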;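 further: more negative B-score means stronger inhibition of thallium flux through KCNK3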
Target sequence (O14649 whole entry, looked up): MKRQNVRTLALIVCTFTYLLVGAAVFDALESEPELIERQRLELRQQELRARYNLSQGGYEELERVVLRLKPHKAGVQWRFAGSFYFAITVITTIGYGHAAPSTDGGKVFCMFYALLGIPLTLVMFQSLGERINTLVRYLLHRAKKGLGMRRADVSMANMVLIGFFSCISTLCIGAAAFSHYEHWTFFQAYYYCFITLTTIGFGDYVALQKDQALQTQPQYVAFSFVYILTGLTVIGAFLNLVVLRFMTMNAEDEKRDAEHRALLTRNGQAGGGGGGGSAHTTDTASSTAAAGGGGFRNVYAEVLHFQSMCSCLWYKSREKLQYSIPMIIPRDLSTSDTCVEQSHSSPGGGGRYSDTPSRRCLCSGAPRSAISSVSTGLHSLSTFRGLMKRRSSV
KCNK9 block – human KCNK9 channel inhibition; B-score at 10 µM; 310,000 compounds, 1.2% hits; HEK293 KCNK9, FluxOR thallium flux fluorescence; hits give low values; Q9NPC2;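 active means ratio B-score over 3 SD below the library mean, with starting fluorescence within 5 SD of its mean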;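 further: negative B-score means less thallium flux so channel inhibition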
Target sequence (Q9NPC2 whole entry, looked up): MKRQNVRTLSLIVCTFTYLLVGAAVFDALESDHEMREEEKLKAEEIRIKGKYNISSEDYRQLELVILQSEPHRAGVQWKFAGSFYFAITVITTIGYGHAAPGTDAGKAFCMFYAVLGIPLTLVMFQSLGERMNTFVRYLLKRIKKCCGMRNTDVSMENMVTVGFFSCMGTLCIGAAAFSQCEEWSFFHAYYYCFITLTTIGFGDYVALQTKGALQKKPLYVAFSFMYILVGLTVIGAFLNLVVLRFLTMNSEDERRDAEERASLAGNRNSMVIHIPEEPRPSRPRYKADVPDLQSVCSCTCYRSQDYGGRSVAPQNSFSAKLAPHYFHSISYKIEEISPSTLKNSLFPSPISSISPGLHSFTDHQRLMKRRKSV
KCNQ1 inh – human KCNQ1 channel inhibition; P51787; CHO-K1 KCNQ1, FluxOR thallium flux fluorescence; hits give high values; B-score at 10 µM; 310,000 compounds, 1.3% hits; AID 2642;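 active means compounds whose thallium flux B-score, printed positive for inhibition, exceeds three library SD while starting fluorescence stays within three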;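 further: channel opened by potassium depolarization with thallium stimulus after 20 min compound exposure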
KCNK3 inh conf – human KCNK3 channel inhibition, confirmation assay. shares compounds with KCNK3 inh. CHO-KCNK3 thallium flux, FluxOR fluorescence; 0% buffer, 100% carvedilol maximal block. ratio percent of control, % at 10 µM. 2,400 compounds, 99% hits. AID 651638;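 active means ratio percent of control, averaged over triplicates, above buffer control mean plus 5 SD, cut at about 64% in these data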;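 further: ratio is the fluorescence rise from min to max over baseline after thallium stimulus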
KCNK3 noninduced – counter-screen for KCNK3 inhibitors: effect in non-induced cells; shares compounds with KCNK3 inh; non-induced KCNK3 parental cells, FluxOR thallium flux; hits give low values; thallium flux ratio (lower = more inhibition) at 10 µM; 2,400 compounds, 40% hits;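 active means thallium flux ratio, averaged over three wells, more than 5 SD below the buffer control mean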;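 further: host cells are CHO cells without KCNK3 induction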
Large screens that a line does not name were inactive (follow-up assays come after a bar, where shown). Hits are enriched below; roughly 4.1% of the tested compounds scored in any of these assays.

Cc1ccc(N(Cc2ccccc2)C(=O)CN2C(=O)NC3(CCCC3)C2=O)cc1	none (no result: KCC2 mod)
CCOc1ccccc1OCCC(=O)N1CCN(S(=O)(=O)c2ccccc2[N+](=O)[O-])CC1	none (no result: KCC2 mod, hERG rescue, KCNQ1 act, KCNK9 block, KCNQ1 inh)
COC(=O)c1sccc1NC(=O)CSc1ccccc1NS(=O)(=O)c1ccc(F)cc1	none (no result: KCC2 mod)
Cc1ccc2c(Cl)cc(Cl)c(OCC(=O)Nc3cc(S(=O)(=O)N(C)C)ccc3C)c2n1	KCNK3 inh -9.1 | KCNK3 inh conf 90 | KCNK3 noninduced 0.15
O=C(Nc1cccc(NC(=O)c2ccccc2Cl)c1)c1ccco1	KCNK3 inh -8.7 (no result: KCC2 mod) | KCNK3 inh conf 98 | KCNK3 noninduced inactive
Cc1ccc2c(CN(C)Cc3cccc(F)c3)cc(=O)oc2c1C	KCNK3 inh -13 (no result: KCC2 mod) | KCNK3 inh conf 116.0 | KCNK3 noninduced 0.152
NC(N)=N/N=C/c1ccc(OCc2ccccc2)cc1	none (no result: KCC2 mod)
CCSc1nc2ccccc2n1Cc1cccc([N+](=O)[O-])c1	KCNK3 inh -8.75 | KCNK3 inh conf 94.7 | KCNK3 noninduced inactive
Cc1ccc(-c2cc(-c3ccc(C)o3)nc(N)c2C#N)cc1	KCNK3 inh -11 | KCNK3 inh conf 101 | KCNK3 noninduced inactive
CC(/C=C/c1ccccc1)=N/NC(=O)c1cc([N+](=O)[O-])cc([N+](=O)[O-])c1	none (no result: hERG rescue, KCNQ1 act, KCNK9 block, KCNQ1 inh)
CC(C)[C@H](NC(=O)c1ccc(Cl)cc1)C(=O)OCC(=O)N1CCN(c2ccccc2)CC1	none (no result: KCC2 mod, hERG rescue, KCNQ1 act, KCNK9 block, KCNQ1 inh)
CN(CC(=O)Nc1ccc(F)cc1Cl)Cc1cccs1	KCNK3 inh -9.55 (no result: KCC2 mod) | KCNK3 inh conf 84.7 | KCNK3 noninduced inactive
O=C(c1ccccc1)c1ccc(Sc2ccc([N+](=O)[O-])cc2)cc1	KCNK3 inh -8.83 | KCNK3 inh conf 115.0 | KCNK3 noninduced 0.146
COC(=O)C1=C(C)N=C2SC(C)C(=O)N2C1c1ccc(C(=O)OC)cc1 (stereo not drawn)	KCNK3 inh -8.7 (no result: KCC2 mod) | KCNK3 inh conf 106 | KCNK3 noninduced inactive
Cc1cc(C)c2c(CN3CCC(C)CC3)cc(=O)oc2c1C	KCNK3 inh -12 (no result: KCC2 mod) | KCNK3 inh conf 103 | KCNK3 noninduced inactive
COc1cccc2cc(C(C)N(CCCN3CCOCC3)C(=S)Nc3ccc(C)cc3)oc12 (stereo not drawn)	KCNK3 inh -9.5 | KCNK3 inh conf 105 | KCNK3 noninduced inactive
CCCn1c(=O)c(C(=O)NCc2ccccc2)c(O)c2ccccc21	none (no result: KCC2 mod)
CCCCn1c(N)c(N(CC(C)C)C(=O)c2ccc([N+](=O)[O-])o2)c(=O)[nH]c1=O	none (no result: KCC2 mod, hERG rescue, KCNQ1 act, KCNK9 block, KCNQ1 inh)
N#C/C(=C\c1ccc(Sc2ccc(Cl)cc2)o1)c1nc2ccccc2[nH]1	none (no result: hERG rescue, KCNQ1 act, KCNK9 block, KCNQ1 inh)
COC(=O)c1cc(CNC(=O)c2ccc(S(=O)(=O)N(C)c3ccccc3)cc2)ccc1OC	none (no result: KCC2 mod, hERG rescue, KCNQ1 act, KCNK9 block, KCNQ1 inh)
CCOc1ccccc1N1CCN(C(=S)NCc2ccc(Cl)cc2)CC1	KCNK3 inh -9 | KCNK3 inh conf 119 | KCNK3 noninduced inactive
COc1cc(/C(C)=C/c2ccccc2)c2c(c1)oc1ccccc12	none (no result: KCC2 mod, KCNK3 inh)
COc1cc(C(=O)Nc2scc(-c3ccc(Br)cc3)c2C(=O)O)cc(OC)c1OC	KCNK3 inh -9.7, KCNQ1 inh 8 (no result: KCC2 mod) | KCNK3 inh conf 119 | KCNK3 noninduced 0.15
O=C1CCC(C(=O)OC(C(=O)c2c[nH]c3ccccc23)c2ccccc2)=NN1 (stereo not drawn)	KCNK9 block -8.74 | KCNK3 inh conf 111.3 | KCNK3 noninduced inactive
Cc1c(CCNC=O)cc(C)c2c3c(oc12)CCCC3	none (no result: KCC2 mod, hERG rescue, KCNQ1 act, KCNK9 block, KCNQ1 inh)
COc1nc(-c2ccccc2)ccc1-c1noc(-c2ccccc2)n1	KCNK3 inh -12 | KCNK3 inh conf 99 | KCNK3 noninduced inactive
CCOC(=O)c1ccccc1NC(=O)C(C)Oc1ccccc1 (stereo not drawn)	KCNK3 inh -9.97 | KCNK3 inh conf 78.0 | KCNK3 noninduced inactive
CN1CCSc2ccc(C(=O)NCc3cccc(Br)c3)cc21	KCNK3 inh -14.1 (no result: KCC2 mod) | KCNK3 inh conf 120.3 | KCNK3 noninduced 0.156
COC(=O)c1sccc1NC(=O)Nc1ccccc1Cl	none (no result: KCC2 mod)
Oc1ccc(/C=C/c2ccc3cccc(O)c3n2)cc1Br	KCNK3 inh -11 (no result: KCC2 mod) | KCNK3 inh conf 135 | KCNK3 noninduced 0.12
CCC(C(=O)NCCC1=CCCCC1)n1nc(C)c2c(C)n(-c3ccccc3)nc2c1=O (stereo not drawn)	KCNK3 inh -8.8 (no result: KCC2 mod) | KCNK3 inh conf 89.3 | KCNK3 noninduced inactive
Cc1[nH]n(C(N)=S)c(=O)c1N=Nc1ccc(S(=O)(=O)N2CCCCCC2)cc1	none (no result: KCC2 mod)
COc1ccccc1CNC(=O)Cc1csc(NC(=O)Nc2ccccc2OC)n1	KCNK3 inh -8.7 (no result: KCC2 mod) | KCNK3 inh conf 99 | KCNK3 noninduced inactive
O=[N+]([O-])c1cc(Cl)c2cccnc2c1O	none
CC(C)c1ccccc1OCC(=O)Nc1cc(S(=O)(=O)N2CCOCC2)ccc1N1CCCC1	none (no result: KCC2 mod)
Cn1nc([N+](=O)[O-])c(C(C#N)c2ccccn2)c(Cl)c1=O (stereo not drawn)	none
CCCCC(Sc1nc(C)c(Cc2ccccc2)c(=O)[nH]1)C(=O)O (stereo not drawn)	KCNK3 inh -8.96 (no result: KCC2 mod) | KCNK3 inh conf inactive | KCNK3 noninduced inactive
Cc1cccn2c(=O)c3cc(C(=O)NC4CCCCC4)c(=N)n(Cc4ccc(F)cc4)c3nc12	KCNK3 inh -13 (no result: KCC2 mod) | KCNK3 inh conf 122 | KCNK3 noninduced 0.13
CCc1noc(C)c1C(=O)NNC(=O)c1ccccc1Cl	none (no result: KCC2 mod, hERG rescue, KCNQ1 act, KCNK9 block, KCNQ1 inh)
CN(Cc1cn(C)nc1-c1ccc(Oc2ccccc2)cc1)Cc1cnc2ccccn12	KCNK3 inh -9.4, KCNK9 block -7, KCNQ1 inh 7 | KCNK3 inh conf 131 | KCNK3 noninduced 0.13
COc1ccc(-c2cc(C(=O)N(C)Cc3nc4ccccc4c(=O)[nH]3)c3ccccc3n2)cc1OC	none (no result: KCC2 mod, hERG rescue, KCNQ1 act, KCNK9 block, KCNQ1 inh)
O=C(/C=C/c1cccc([N+](=O)[O-])c1)NCc1ccccc1	none
COc1cccc(NC(=O)CN(C)C(=O)/C=C/c2cn(-c3ccccc3)nc2-c2ccc(C)cc2)c1	KCNK3 inh -8.7, KCNQ1 inh 10 (no result: KCC2 mod) | KCNK3 inh conf 92.0 | KCNK3 noninduced inactive
COc1ccc(-c2[nH]c3ccccc3c2SCCNC(=O)c2ccccc2)cc1	KCNK3 inh -9.63 | KCNK3 inh conf 117.0 | KCNK3 noninduced 0.14
COc1ccc(C)cc1NC(=O)c1cc2ccccc2cc1OCC(=O)NCc1ccco1	KCNK3 inh -13.7 | KCNK3 inh conf 109.0 | KCNK3 noninduced inactive
CCS(=O)(=O)N1CCC(c2nc3ccccc3[nH]2)CC1	none (no result: KCC2 mod)
COc1cc(C2C(C#N)=C(N)Oc3cc(O)ccc32)cc2c1OCO2 (stereo not drawn)	none
Cc1nn2c(NC(C)C)c3c(nc2c1-c1ccccc1)CCC3	KCNK3 inh -8.95 | KCNK3 inh conf 94.0 | KCNK3 noninduced inactive
CCOC(=O)c1c(O)c2cccc3c2n(c1=O)CC3	KCNK3 inh -9.1 | KCNK3 inh conf 100 | KCNK3 noninduced inactive
